Test results reported in paper PMC4267294 (RSC advances, 2014).

Legend:
[1] = In vivo biodistribution and clearance in rodents after intravenous injection; set-up: species or system CD-1 mice and SD rats; settings: rodent, 4 h post-injection
Outline: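 Male CD-1 mice (≈25 g) and male Sprague-Dawley rats (≈250 g) were anaesthetised with ketamine 100 mg/kg plus xylazine 10 mg/kg i.p. They received test compound i.v. (mice 25 nmol, rats 100 nmol) and were imaged 4 h later on the FLARE NIR system (760 nm excitation, 11.0 mW/cm2; 810 ± 20 nm emission). Organ signal-to-background was calculated against surrounding muscle, with ≥3 animals per time point, mean ± s.d.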

Stability = assay type: in vitro ADME, bovine; settings: fluorophore conjugated with a small molecule ligand, 24 h
[2] = Optical/chemical stability of fluorophores in 100% warm serum; assay type: in vitro ADME, bovine; settings: 24 h
Outline: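 Test fluorophores (10 mM DMSO stock, 100 μM working solution) were diluted into 100% FBS buffered with 50 mM HEPES, pH 7.4, and held at 37 °C. Optical stability was followed over time to 24 h by absorbance and fluorescence spectra, under 770 nm laser excitation at 10 mW.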

[3] = 100% FBS supplemented with 50 mM HEPES, pH 7.4; settings: fetal bovine, 37 °C, up to 24 h

Row | renal excretion [1] [%] | serum stability [2] [%] | fragment found [3] | not cleaved [3] | Molecule | stable form maintained in warm serum (Stability) [%]
1 | > 80 | > 99 | – | – | CC1(C)C(/C=C/C2=C(c3ccc(CCC(=O)O)cc3)C(=C/C=C3/N(CCC[N+](C)(C)C)c4ccc(S(=O)(=O)O)cc4C3(C)C)/CCC2)=[N+](CCC[N+](C)(C)C)c2ccc(S(=O)(=O)O)cc21 [ZW800-1C] | > 98
2 | – | – | hydrolyzed form of cRGD-ZW800-1A, 24 h | >98%, 24 h | Cyclo(Arg-Gly-Asp-D-Tyr-Lys) | –
